Results on one molecule are retold here after ChEMBL document CHEMBL5357024, “MDM2 Antagonist Idasanutlin Reduces HDAC1/2 Abundance and Corepressor Partners but Not HDAC3” (ACS Med Chem Lett, 2024).

Assay type in all cases: cell-based
The target of test [1] is Lysine-specific histone demethylase 1A (Homo sapiens) (UniProt O60341). Put plainly: Induction of LSD1 degradation in human HCT-116 cells assessed as reduction in LSD1 abundance by measuring remaining activity at 5 uM measured after 24 hrs by Western blot analysis (reference value: 100%). The method, boiled down:
(§1)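 HCT116 cells seeded in six-well plates for 24 h, then exposed 24 h to compound (0.01–10 μM) or DMSO in fresh medium. Lysis in Tris-HCl/NaCl/NP-40/Triton X-100 with protease inhibitor. Bradford-normalised 30 μg protein per lane. Quantitative Western blot used specific HDAC1, HDAC2, HDAC3, LSD1 or Sin3a antibodies with IRDye secondaries. Abundance compared with DMSO, n = 2 replicates.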

Test [2] addresses T1, Paired amphipathic helix protein Sin3a (Homo sapiens) (UniProt Q96ST3).
T1 sequence (whole entry): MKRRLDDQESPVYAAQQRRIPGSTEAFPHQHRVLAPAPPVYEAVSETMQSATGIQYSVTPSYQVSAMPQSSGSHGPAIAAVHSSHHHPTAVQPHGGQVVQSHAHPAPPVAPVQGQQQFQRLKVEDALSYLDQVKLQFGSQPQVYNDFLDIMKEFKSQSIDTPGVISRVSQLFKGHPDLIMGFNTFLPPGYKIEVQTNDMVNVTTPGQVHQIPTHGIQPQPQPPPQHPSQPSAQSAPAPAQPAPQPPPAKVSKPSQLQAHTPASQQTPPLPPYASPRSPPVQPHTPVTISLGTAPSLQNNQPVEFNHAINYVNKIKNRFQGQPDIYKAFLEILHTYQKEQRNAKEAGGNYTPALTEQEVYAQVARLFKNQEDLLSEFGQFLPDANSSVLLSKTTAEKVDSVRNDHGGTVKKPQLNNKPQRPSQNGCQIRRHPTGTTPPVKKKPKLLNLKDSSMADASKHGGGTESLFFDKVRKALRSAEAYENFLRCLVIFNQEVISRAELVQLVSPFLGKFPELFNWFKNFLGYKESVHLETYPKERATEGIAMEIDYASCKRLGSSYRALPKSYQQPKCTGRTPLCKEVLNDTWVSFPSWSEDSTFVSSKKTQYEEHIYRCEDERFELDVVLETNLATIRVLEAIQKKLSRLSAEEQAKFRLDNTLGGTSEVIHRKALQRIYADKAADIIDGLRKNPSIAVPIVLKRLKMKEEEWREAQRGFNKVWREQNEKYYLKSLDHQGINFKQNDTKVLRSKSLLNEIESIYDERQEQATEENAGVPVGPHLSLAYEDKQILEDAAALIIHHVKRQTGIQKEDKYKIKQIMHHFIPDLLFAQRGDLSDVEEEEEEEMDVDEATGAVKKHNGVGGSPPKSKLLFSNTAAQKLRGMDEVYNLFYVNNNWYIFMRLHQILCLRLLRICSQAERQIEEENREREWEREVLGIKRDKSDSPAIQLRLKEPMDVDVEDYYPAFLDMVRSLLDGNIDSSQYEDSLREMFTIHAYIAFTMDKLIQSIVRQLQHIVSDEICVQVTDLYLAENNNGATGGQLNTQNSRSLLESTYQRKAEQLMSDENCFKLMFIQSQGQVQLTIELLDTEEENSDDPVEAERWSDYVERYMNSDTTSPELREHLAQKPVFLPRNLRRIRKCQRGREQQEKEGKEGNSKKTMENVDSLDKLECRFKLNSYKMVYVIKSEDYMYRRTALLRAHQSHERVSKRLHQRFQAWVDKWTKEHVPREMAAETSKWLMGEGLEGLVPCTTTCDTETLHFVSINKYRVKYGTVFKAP
In words: Induction of SIN3A degradation in human HCT-116 cells assessed as reduction in SIN3A abundance by measuring remaining activity at 0.25 uM measured after 24 hrs by Western blot analysis (reference value: 100%). The method, boiled down:
as §1
For orientation: A western blot detects proteins with antibodies after separation by electrophoresis.

Test [3] has as its target T2, E3 ubiquitin-protein ligase Mdm2/Histone deacetylase 3 (Homo sapiens) (UniProt Q00987+O15379). Put plainly: PROTAC activity at MDM2/HDAC3 in human HCT-116 cells assessed as reduction in HDAC3 abundance by measuring remaining activity at 10 uM measured after 24 hrs by Western blot analysis (reference value: 100%). The method, boiled down: (§2)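 HCT116 cells in DMEM with 10% FBS and glutamine/penicillin/streptomycin at 37 °C, 5% CO2. Seeded 4 × 10^5 cells/well, after 24 h treated 24 h with DMSO or compound in fresh medium. Lysed in Tris-HCl/NaCl/NP-40/Triton X-100 buffer with protease inhibitor, Bradford-quantified, 30 μg protein per lane. Quantitative Western blot with specific HDAC1/2/3 antibodies, IRDye secondaries, infrared imaging, versus DMSO. n = 2 replicates.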

Test [4] deals with T3, E3 ubiquitin-protein ligase Mdm2/Histone deacetylase 1 (Homo sapiens) (UniProt Q00987+Q13547). Put plainly: PROTAC activity at MDM2/HDAC1 in human HCT-116 cells assessed as decrease in HDAC1 abundance by measuring remaining activity at 0.1 uM measured after 24 hrs by Western blot analysis (reference value: 100%). A digest of the protocol:
as §1

The target of test [5] is T4, E3 ubiquitin-protein ligase Mdm2/Histone deacetylase 2 (Homo sapiens) (UniProt Q00987+Q92769). Put plainly: PROTAC activity at MDM2/HDAC2 in human HCT-116 cells assessed as decrease in HDAC2 abundance by measuring remaining activity at 0.1 uM measured after 24 hrs by Western blot analysis (reference value: 100%). A digest of the protocol:
as §1

The target of test [6] is T4, E3 ubiquitin-protein ligase Mdm2/Histone deacetylase 2 (Homo sapiens). In words: PROTAC activity at MDM2/HDAC2 in human HCT-116 cells assessed as decrease in HDAC2 abundance by measuring remaining activity at 1 uM measured after 24 hrs by Western blot analysis (reference value: 100%). A digest of the protocol: as §1
Test [7] concerns the target Lysine-specific histone demethylase 1A (Homo sapiens) (UniProt O60341). Put plainly: Induction of LSD1 degradation in human HCT-116 cells assessed as reduction in LSD1 abundance by measuring remaining activity at 10 uM measured after 24 hrs by Western blot analysis (reference value: 100%). The method, boiled down:
as §1

Test [8] has as its target T4, E3 ubiquitin-protein ligase Mdm2/Histone deacetylase 2 (Homo sapiens). In words: PROTAC activity at MDM2/HDAC2 in human HCT-116 cells assessed as decrease in HDAC2 abundance by measuring remaining activity at 0.05 uM measured after 24 hrs by Western blot analysis (reference value: 100%). A digest of the protocol:
as §1

The target in test [9] is T3, E3 ubiquitin-protein ligase Mdm2/Histone deacetylase 1 (Homo sapiens). In words: PROTAC activity at MDM2/HDAC1 in human HCT-116 cells assessed as decrease in HDAC1 abundance by measuring remaining activity at 5 uM measured after 24 hrs by Western blot analysis (reference value: 100%). A digest of the protocol:
as §1

Test [10] deals with T4, E3 ubiquitin-protein ligase Mdm2/Histone deacetylase 2 (Homo sapiens). In words: PROTAC activity at MDM2/HDAC2 in human HCT-116 cells assessed as induction of HDAC2 degradation by Western blot analysis. The note with it: dose 0.01-10 µM.
For test [11], the target named is T3, E3 ubiquitin-protein ligase Mdm2/Histone deacetylase 1 (Homo sapiens). Put plainly: PROTAC activity at MDM2/HDAC1 in human HCT-116 cells assessed as decrease in HDAC1 abundance by measuring remaining activity at 0.5 uM measured after 24 hrs by Western blot analysis (reference value: 100%). The method, boiled down:
as §1

Test [12] has as its target T2, E3 ubiquitin-protein ligase Mdm2/Histone deacetylase 3 (Homo sapiens). Put plainly: PROTAC activity at MDM2/HDAC3 in human HCT-116 cells assessed as reduction in HDAC3 abundance by measuring remaining activity at 0.25 uM measured after 24 hrs by Western blot analysis. A digest of the protocol: as §2

T4 sequence (Q00987 whole entry, looked up): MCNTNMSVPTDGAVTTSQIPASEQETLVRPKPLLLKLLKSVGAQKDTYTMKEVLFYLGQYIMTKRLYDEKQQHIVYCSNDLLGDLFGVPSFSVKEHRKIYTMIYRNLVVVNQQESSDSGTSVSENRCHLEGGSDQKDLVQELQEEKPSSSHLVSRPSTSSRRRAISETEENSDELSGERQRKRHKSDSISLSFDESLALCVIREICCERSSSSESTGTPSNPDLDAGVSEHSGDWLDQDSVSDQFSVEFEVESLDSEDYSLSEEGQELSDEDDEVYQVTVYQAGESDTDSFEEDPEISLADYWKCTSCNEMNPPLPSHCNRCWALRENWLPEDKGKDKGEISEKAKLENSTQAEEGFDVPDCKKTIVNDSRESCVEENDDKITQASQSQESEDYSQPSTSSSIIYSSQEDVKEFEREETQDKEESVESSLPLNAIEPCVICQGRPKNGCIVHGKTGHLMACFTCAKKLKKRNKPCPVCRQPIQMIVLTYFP
T4 sequence (Q92769 whole entry, looked up): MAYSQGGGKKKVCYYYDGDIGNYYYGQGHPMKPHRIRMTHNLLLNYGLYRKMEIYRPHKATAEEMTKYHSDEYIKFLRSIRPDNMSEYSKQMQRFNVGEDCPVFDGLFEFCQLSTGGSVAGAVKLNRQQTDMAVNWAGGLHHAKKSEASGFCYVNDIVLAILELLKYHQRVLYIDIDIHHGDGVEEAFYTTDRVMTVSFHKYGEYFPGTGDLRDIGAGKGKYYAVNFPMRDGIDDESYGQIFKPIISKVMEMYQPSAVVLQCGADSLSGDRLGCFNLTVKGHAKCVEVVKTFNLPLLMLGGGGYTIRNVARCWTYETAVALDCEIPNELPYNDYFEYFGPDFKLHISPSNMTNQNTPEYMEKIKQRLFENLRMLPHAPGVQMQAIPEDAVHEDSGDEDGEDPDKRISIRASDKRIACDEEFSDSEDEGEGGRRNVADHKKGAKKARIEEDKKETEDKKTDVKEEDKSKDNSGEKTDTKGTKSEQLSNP
T3 sequence (Q00987 whole entry, looked up): as the sequence (Q00987 whole entry, looked up) above
T3 sequence (Q13547 whole entry, looked up): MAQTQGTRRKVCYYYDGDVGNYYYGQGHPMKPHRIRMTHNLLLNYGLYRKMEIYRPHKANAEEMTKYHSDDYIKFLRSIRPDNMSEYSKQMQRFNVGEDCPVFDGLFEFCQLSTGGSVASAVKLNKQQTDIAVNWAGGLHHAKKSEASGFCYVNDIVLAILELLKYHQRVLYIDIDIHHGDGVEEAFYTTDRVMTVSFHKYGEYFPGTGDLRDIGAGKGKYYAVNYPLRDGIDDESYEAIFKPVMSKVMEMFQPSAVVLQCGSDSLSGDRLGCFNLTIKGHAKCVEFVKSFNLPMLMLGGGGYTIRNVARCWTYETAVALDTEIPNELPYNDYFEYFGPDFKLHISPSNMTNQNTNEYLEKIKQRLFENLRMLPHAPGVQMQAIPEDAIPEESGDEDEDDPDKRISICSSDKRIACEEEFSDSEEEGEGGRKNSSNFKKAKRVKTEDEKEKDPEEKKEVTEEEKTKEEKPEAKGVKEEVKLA
T2 sequence (O15379 whole entry, looked up): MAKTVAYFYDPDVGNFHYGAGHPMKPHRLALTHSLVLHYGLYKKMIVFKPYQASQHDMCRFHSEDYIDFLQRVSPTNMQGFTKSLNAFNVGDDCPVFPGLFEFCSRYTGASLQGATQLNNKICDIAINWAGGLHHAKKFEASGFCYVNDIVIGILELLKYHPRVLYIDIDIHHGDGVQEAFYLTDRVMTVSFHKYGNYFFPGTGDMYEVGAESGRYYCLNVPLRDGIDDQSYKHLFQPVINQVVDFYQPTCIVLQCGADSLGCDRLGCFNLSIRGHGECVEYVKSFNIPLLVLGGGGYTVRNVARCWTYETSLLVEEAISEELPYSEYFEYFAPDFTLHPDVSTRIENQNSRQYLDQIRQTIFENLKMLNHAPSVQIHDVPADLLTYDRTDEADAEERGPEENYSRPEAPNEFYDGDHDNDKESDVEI
T2 sequence (Q00987 whole entry, looked up): as the sequence (Q00987 whole entry, looked up) above

Turning to `COc1cc(C(=O)NCCOCCOCCOCCOCCC(=O)Nc2ccc(C(=O)Nc3ccccc3N)cc2)ccc1NC(=O)[C@@H]1N[C@@H](CC(C)(C)C)[C@](C#N)(c2ccc(Cl)cc2F)[C@H]1c1cccc(Cl)c1F`, the Activity in [1] is 70%; in [2], 92%; in [3] it was 91%; in test [4], 84%; in test [5], 92%; in test [6], 69%. Also, the Activity is 65% in test [7]; 90% in test [8]; 41% in test [9]; “Dose-Dependent Effect” in test [10]; 67% in test [11]; 102% in [12].
